SMILES strings stand for the structures. Active and inactive are the calls of the source. The rule behind the calls is not given here. A value given as a limit tells only on which side of the number the result lay.

The test system of data set [1] is NCI-H1650. The data set is described as follows: Cytotoxicity against human NCI-H1650 cells assessed as growth inhibition after 48 hrs by MTT assay. It is filed as functional. The following applies: NCI-H1650, 48 h. A digest of the protocol:
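H1650 cells were exposed to drug for 48 h at five concentrations bracketing 1–40 μM in 10 μM steps, with MTT read-out. GI50 is given only where the data form a sigmoidal dose response.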
(Tetrazolium dyes change colour on reduction, which living cells bring about.)

Data set [2] relates to NCI-H1650. Kind of data set: Cell cycle arrest in human NCI-H1650 cells assessed as accumulation at sub-G1 phase by propidium iodide staining-based flow cytometric analysis. It is filed as functional. A general note: Flow cytometry measures light scatter and fluorescence of single cells or particles in a stream.
Data set [3] deals with NCI-H1650. Kind of data set: Cytotoxicity against human NCI-H1650 cells assessed as reduction of colony formation at 20 to 40 uM after 7 days by crystal violet staining. The class given is functional, cell-based.
Data set [4] concerns the target D(1A) dopamine receptor (Homo sapiens) (UniProt P21728). Kind of data set: Binding affinity to dopamine D1 receptor (unknown origin) at 0.1 mM by radioligand displacement assay relative to control. Background: In a radioligand displacement assay an active substance lowers the binding of a labelled ligand.
In data set [5] the target is D(1B) dopamine receptor (Homo sapiens) (UniProt P21918). The data set is described as follows: Binding affinity to dopamine D5 receptor (unknown origin) at 0.1 mM by radioligand displacement assay relative to control.
Data set [6] addresses D(1A) dopamine receptor (Homo sapiens) (UniProt P21728). The data set is described as follows: Binding affinity to dopamine D1 receptor (unknown origin) at 1 mM by radioligand displacement assay relative to control.
Data set [7] concerns the target D(2) dopamine receptor (Homo sapiens) (UniProt P14416). The data set is described as follows: Binding affinity to dopamine D2 receptor (unknown origin) at 1 mM by radioligand displacement assay relative to control.
The next data set concerns Mus musculus. Kind of data set: Toxicity in mouse assessed as induction of lethargy at 10 mg/kg relative to control. It is filed as organism-based. The following applies: in vivo.
A short description of data set [8]: Initial drug concentration in mouse at 1 mg/kg, iv. It is filed as ADME, organism-based. The following applies: in vivo.
A short description of data set [9]: AUClast in mouse at 1 mg/kg, iv. It is filed as ADME, organism-based. The following applies: in vivo.
A short description of data set [10]: AUCinfinity in mouse at 1 mg/kg, iv. It is filed as ADME, organism-based. The following applies: in vivo. The arrangement: dose 1 mg/kg, time infinity, route intravenous.
The nature of data set [11]: Half life in mouse at 1 mg/kg, iv. It is filed as ADME, organism-based. The following applies: in vivo.
The nature of data set [12]: Volume of distribution at steady state in mouse at 1 mg/kg, iv. It is filed as ADME, organism-based. The following applies: in vivo, read-out: Vdss.
A short description of data set [13]: Clearance in mouse at 1 mg/kg, iv. It is filed as ADME, organism-based. The following applies: in vivo.
The nature of data set [14]: Tmax in mouse at 10 mg/kg, po. The class given is ADME, organism-based. The following applies: in vivo.
Data set [15] in a line: Cmax in mouse at 10 mg/kg, po. The class given is ADME, organism-based. The arrangement: dose 10 mg/kg, route oral. The following applies: in vivo.
Data set [16] can be described thus: AUClast in mouse at 10 mg/kg, po. The following applies: in vivo. It is filed as ADME, organism-based.
The nature of data set [17]: AUCinfinity in mouse at 10 mg/kg, po. The class given is ADME, organism-based. The arrangement: dose 10 mg/kg, time infinity, route oral. The following applies: in vivo.
Data set [18] is described as follows: Half life in mouse at 10 mg/kg, po. The following applies: in vivo. It is filed as ADME, organism-based.
A short description of data set [19]: Oral bioavailability in mouse at 10 mg/kg. The class given is ADME, organism-based. The following applies: in vivo.
Data set [20] is described as follows: Tmax in mouse at 10 mg/kg, ip. The following applies: in vivo. It is filed as ADME, organism-based.
Data set [21] in a line: Cmax in mouse at 10 mg/kg, ip. The class given is ADME, organism-based. The following applies: in vivo. The arrangement: dose 10 mg/kg, route intraperitoneal.
Data set [22] in a line: AUClast in mouse at 10 mg/kg, ip. The following applies: in vivo. It is filed as ADME, organism-based.
Data set [23] can be described thus: AUCinfinity in mouse at 1 mg/kg, ip. The class given is ADME, organism-based. Also noted: time infinity, route intraperitoneal. The following applies: in vivo.
A short description of data set [24]: Half life in mouse at 1 mg/kg, ip. The following applies: in vivo. It is filed as ADME, organism-based.
The nature of data set [25]: Bioavailability in mouse at 10 mg/kg, ip. The class given is ADME, organism-based. The following applies: in vivo.
For data set [26], the target named is D(2) dopamine receptor (Homo sapiens) (UniProt P14416). The data set is described as follows: Binding affinity to dopamine D2 receptor (unknown origin) at 0.1 mM by radioligand displacement assay relative to control.
Data set [27] addresses D(3) dopamine receptor (Homo sapiens) (UniProt P35462). The data set is described as follows: Binding affinity to dopamine D3 receptor (unknown origin) at 0.1 mM by radioligand displacement assay relative to control.
Data set [28] addresses T1, D(4) dopamine receptor (Homo sapiens) (UniProt P21917).
T1 sequence (whole entry): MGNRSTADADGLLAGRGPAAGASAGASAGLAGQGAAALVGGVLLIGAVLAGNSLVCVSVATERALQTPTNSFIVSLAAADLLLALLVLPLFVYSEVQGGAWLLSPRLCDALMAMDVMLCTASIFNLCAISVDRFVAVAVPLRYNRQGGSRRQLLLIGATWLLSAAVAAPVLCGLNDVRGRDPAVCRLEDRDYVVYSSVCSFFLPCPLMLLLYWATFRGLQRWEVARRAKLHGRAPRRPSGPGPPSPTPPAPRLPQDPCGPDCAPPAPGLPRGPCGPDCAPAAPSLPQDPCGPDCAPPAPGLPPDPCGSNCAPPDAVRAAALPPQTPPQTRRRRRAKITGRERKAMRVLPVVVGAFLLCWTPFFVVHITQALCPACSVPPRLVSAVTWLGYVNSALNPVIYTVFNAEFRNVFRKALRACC
The data set is described as follows: Binding affinity to dopamine D4 receptor (unknown origin) at 0.1 mM by radioligand displacement assay relative to control.

For data set [29], the target named is D(3) dopamine receptor (Homo sapiens) (UniProt P35462). Kind of data set: Binding affinity to dopamine D3 receptor (unknown origin) at 1 mM by radioligand displacement assay relative to control.
The subject of data set [30] is NCI-H1650. The data set is described as follows: Cell cycle arrest in human NCI-H1650 cells assessed as accumulation at sub-G1 phase at 1 to 40 uM by propidium iodide staining-based flow cytometric analysis. It is filed as functional.
The target in data set [31] is RAC-alpha serine/threonine-protein kinase (Homo sapiens) (UniProt P31749). The data set is described as follows: Inhibition of AKT phosphorylation in human NCI-H1650 cells at 20 to 40 uM after 12 hrs by Western blot analysis. The class given is cell-based.
Data set [32] deals with NCI-H1650. The data set is described as follows: Inhibition of ERK phosphorylation in human NCI-H1650 cells at 20 to 40 uM after 12 hrs by Western blot analysis. It is filed as cell-based.
The target in data set [33] is T1, D(4) dopamine receptor (Homo sapiens). The data set is described as follows: Binding affinity to dopamine D4 receptor (unknown origin) at 1 mM by radioligand displacement assay relative to control.
Data set [34] concerns the target D(1B) dopamine receptor (Homo sapiens) (UniProt P21918). Kind of data set: Binding affinity to dopamine D5 receptor (unknown origin) at 1 mM by radioligand displacement assay relative to control.

D(1B) dopamine receptor (Homo sapiens), sequence (P21918 whole entry): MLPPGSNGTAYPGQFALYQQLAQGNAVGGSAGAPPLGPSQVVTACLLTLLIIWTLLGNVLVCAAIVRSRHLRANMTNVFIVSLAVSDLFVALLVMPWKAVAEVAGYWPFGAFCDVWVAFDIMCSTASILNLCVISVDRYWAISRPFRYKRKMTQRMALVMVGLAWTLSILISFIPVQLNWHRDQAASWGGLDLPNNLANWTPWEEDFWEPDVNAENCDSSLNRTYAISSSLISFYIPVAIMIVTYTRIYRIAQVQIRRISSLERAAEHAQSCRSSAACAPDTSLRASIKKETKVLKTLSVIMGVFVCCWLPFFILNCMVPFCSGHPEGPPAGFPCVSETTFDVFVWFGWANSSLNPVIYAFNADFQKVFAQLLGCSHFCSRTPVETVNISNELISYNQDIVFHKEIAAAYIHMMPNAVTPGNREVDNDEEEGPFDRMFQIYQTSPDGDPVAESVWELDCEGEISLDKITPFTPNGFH
D(2) dopamine receptor (Homo sapiens), sequence (P14416 whole entry): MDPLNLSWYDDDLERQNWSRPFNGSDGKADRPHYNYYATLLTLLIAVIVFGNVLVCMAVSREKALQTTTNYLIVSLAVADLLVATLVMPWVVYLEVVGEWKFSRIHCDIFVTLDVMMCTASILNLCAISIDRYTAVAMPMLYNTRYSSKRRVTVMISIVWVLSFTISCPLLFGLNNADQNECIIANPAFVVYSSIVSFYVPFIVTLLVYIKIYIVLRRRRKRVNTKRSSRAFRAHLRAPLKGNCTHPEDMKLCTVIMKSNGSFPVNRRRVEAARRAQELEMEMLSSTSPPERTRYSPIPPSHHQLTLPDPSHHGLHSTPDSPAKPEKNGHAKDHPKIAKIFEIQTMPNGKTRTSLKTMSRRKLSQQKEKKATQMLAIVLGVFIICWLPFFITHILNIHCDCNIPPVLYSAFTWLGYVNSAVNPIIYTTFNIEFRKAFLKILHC
D(3) dopamine receptor (Homo sapiens), sequence (P35462 whole entry): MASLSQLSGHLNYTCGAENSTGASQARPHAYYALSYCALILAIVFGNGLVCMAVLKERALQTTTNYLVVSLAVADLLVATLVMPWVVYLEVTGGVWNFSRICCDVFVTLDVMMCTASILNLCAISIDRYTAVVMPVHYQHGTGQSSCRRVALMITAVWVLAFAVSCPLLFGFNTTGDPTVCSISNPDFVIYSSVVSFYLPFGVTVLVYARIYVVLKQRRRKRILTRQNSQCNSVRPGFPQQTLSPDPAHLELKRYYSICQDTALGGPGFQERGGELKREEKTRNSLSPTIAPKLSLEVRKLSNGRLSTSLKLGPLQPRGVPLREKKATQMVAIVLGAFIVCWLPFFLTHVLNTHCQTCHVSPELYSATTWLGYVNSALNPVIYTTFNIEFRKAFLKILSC
D(1A) dopamine receptor (Homo sapiens), sequence (P21728 whole entry): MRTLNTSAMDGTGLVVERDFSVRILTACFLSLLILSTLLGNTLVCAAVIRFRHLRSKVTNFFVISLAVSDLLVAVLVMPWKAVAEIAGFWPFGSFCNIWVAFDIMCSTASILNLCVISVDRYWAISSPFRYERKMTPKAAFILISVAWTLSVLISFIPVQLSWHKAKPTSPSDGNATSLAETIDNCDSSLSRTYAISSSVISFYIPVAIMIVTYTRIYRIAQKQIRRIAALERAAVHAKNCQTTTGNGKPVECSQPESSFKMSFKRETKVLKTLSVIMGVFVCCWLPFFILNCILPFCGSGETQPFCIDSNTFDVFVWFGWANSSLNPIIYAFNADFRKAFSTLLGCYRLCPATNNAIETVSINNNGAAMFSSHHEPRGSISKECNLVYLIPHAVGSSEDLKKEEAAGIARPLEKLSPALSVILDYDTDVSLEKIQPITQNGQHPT
RAC-alpha serine/threonine-protein kinase (Homo sapiens), sequence (P31749 whole entry): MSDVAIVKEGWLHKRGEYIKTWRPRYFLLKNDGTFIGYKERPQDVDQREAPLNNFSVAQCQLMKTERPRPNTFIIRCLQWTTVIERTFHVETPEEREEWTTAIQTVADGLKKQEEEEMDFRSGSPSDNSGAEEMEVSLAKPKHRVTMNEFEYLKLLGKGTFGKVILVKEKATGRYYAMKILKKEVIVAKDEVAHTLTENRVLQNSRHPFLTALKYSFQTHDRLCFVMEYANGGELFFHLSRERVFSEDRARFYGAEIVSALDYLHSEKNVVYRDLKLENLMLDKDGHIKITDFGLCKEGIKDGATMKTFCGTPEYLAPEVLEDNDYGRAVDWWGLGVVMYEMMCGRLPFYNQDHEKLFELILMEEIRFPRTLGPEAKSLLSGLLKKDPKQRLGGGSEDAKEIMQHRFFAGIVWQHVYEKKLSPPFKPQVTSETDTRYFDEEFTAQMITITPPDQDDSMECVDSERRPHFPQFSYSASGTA

For the molecule `Cc1ccc(S(=O)(=O)NCCCN2c3ccccc3Sc3ccc(Cl)cc32)cc1`, the 50% growth inhibitory concentration (GI50) in the data set with NCI-H1650 [1] was over 40 µM. Moreover, the Activity entry in the data set on NCI-H1650 [2] was “Dose-dependent effect”; in the data set on Mus musculus it was “Non-toxic”. Besides, the outcome in the data set on NCI-H1650 [3] was Active. For the same molecule, the inhibition was under 5% in data set [4], under 10% in data set [5], 12% in [6] and 14% in data set [7]. The molecule further registered a C0 in data set [8] of 2970 ng/mL. Also, the AUC(0-t) in data set [9] worked out at 1480 ng·h/mL; in data set [16], 2500 ng·h/mL; in data set [22] it was 7440 ng·h/mL. The AUC(0-inf) in [10] is 1500 ng·h/mL; in data set [17], 2510 ng·h/mL; in data set [23], 7570 ng·h/mL. Further, the half-life in [11] was 1.36 h; in data set [18], 3.14 h; in data set [24], 4.35 h. The Vd in data set [12] came to 0.72 L/kg. The molecule also showed a clearance in [13] of 11.1 mL/min/kg. Moreover, the Tmax in data set [14] amounted to 0.5 h; in data set [20], 1 h. Also, the Cmax in [15] was 834 ng/mL; in data set [21] it was 2250 ng/mL. Moreover, the bioavailability in data set [19] was found to be 16.9%; in data set [25] it was 50.2%.

For the molecule `COC(=O)NCCCN1c2ccccc2Sc2ccc(Cl)cc21`, the GI50 in the data set on NCI-H1650 [1] was over 40 µM. The Activity result is “Dose-dependent effect” in the data set with NCI-H1650 [2] and “Non-toxic” with Mus musculus. Further, in the data set with NCI-H1650 [3], the outcome was Active. Moreover, the inhibition is under 5% in data set [4]; under 5% in data set [26]; under 5% in data set [27]; under 5% in data set [28]; under 10% in [5]; 14% in data set [6]. For the same molecule, the inhibition stood at 21% in [7] and 22% in [29]. Besides, the C0 in [8] was found to be 1200 ng/mL. Also, the results for the AUC(0-t) in [9], in [16] and in data set [22] were 310 ng·h/mL, 489 ng·h/mL and 1450 ng·h/mL, respectively. Moreover, the AUC(0-inf) in [10] stood at 317 ng·h/mL; in data set [17] it was 498 ng·h/mL; in data set [23], 1450 ng·h/mL. Further, in data set [12], the Vd stood at 1.76 L/kg. Moreover, in [13], the clearance came to 52.5 mL/min/kg. The Tmax in data set [14] turned out to be 0.5 h; in data set [20], 0.25 h. The Cmax in [15] was 349 ng/mL; in [21], 859 ng/mL. The half-life was 1.19 h in [18] and 2.87 h in data set [24]. Also, the figures for the bioavailability in data set [19] and in [25] were 15.8% and 46.6%, respectively.

In the case of `CN1CCN(CCCN2c3ccccc3Sc3ccc(C(F)(F)F)cc32)CC1` [TRIFLUOPERAZINE], the GI50 in the data set on NCI-H1650 [1] worked out at 12.2 µM. Besides, in the data set with NCI-H1650 [30], the outcome was Active. For the same molecule, the inhibition result (in data set [31]; with NCI-H1650 [32]) was “Active” in each case. Besides, the inhibition in data set [4] is over 95%; in data set [26], over 95%; in [27], over 95%; in [28], 73%; in data set [5], 81%; in data set [6], over 95%. Besides, the inhibition in data set [7], in data set [29], in [33] and in data set [34] was over 95% each time. The Activity result in the data set on Mus musculus is “Toxic”.

For orientation: GI50 means the concentration giving 50% growth inhibition. The term inhibition denotes the relative decrease from the control value, in per cent. The term AUC(0-t) denotes exposure summed from dosing to a finite time, without extrapolation to infinity. Read a low AUC(0-t) as less exposure. A word on the AUC(0-inf): it is total exposure, with the tail of the curve extrapolated. By half-life is commonly meant the time in which the quantity being followed falls by half. What is called clearance is the volume of plasma or blood freed of the substance per unit of time. As usually defined, the Tmax is the time from dosing to the highest level. A word on the Cmax: it is the peak of the concentration-time curve. Broadly, the bioavailability is the share of a dose that reaches the circulation, judged against a reference dose that is usually intravenous.
